Molecules are shown by their SMILES. Values after ≈ are worked out from the molar mass of the structure shown.

The subject of experiment [1] is Staphylococcus aureus. As to the kind of experiment: Antibacterial activity against Staphylococcus aureus RN4220 overexpressing MsrA macrolide efflux protein after 24 hrs. Type of experiment: functional. Conditions: RN4220, 24 h. The gist of the method: (§1)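 Strains grown on nutrient agar for 24 h at 37 °C before testing. Broth microdilution MIC used an inoculum of 5 × 10⁵ CFU, prepared in normal saline (9 g/L) against a 0.5 McFarland standard. Plates were incubated at 37 °C, then MTT (5 mg/mL methanolic stock) was added for 20 min. Growth was scored by colour change.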

For experiment [2], the system named is Mycolicibacterium smegmatis. Description: Antimycobacterial activity against Mycobacterium smegmatis MC2 2700 expressing Mycobacterium tuberculosis fatty acid synthase 1 gene after 72 hrs by MTT assay. Type of experiment: functional. Conditions: MC2 2700, 72 h. The gist of the method:
(§2)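 Mycobacteria were grown on Columbia agar with 7% defibrinated horse blood, subcultured, and incubated 72 h at 37 °C before the assay. Broth microdilution MIC used an inoculum of 5 × 10⁵ CFU in normal saline, set against a 0.5 McFarland standard. Plates were incubated at 37 °C, then MTT (5 mg/mL methanolic stock) was added for 20 min. Growth was read by colour change.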
On the technique in general: Formazan colour is commonly taken as a measure of viable cells.

For experiment [3], the system named is Mycolicibacterium smegmatis. Description: Antimycobacterial activity against Mycobacterium smegmatis ATCC 14468 after 72 hrs by MTT assay. Type of experiment: functional. The following applies: ATCC 14468, 72 h. An outline of the steps: as §2
Experiment [4] concerns Mycolicibacterium phlei. Description: Antimycobacterial activity against Mycobacterium phlei ATCC 11758 after 72 hrs by MTT assay. The format is functional. The following applies: ATCC 11758, 72 h. The gist of the method:
(§3)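 Mycobacterium strains were subcultured on Columbia agar with 7% defibrinated horse blood at 37 °C for 72 h before assay. The inoculum was 5 × 10⁵ CFU in normal saline (9 g/L), set against a 0.5 McFarland standard. Microtiter plates were incubated at 37 °C. MIC was read after adding MTT (5 mg/mL methanolic stock) for 20 min, with growth shown by colour change.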

Experiment [5] concerns Mycolicibacterium fortuitum. As to the kind of experiment: Antimycobacterial activity against Mycobacterium fortuitum ATCC 6841 after 72 hrs by MTT assay. Type of experiment: functional. The following applies: ATCC 6841, 72 h. The gist of the method:
as §3

Experiment [6] has as its system Staphylococcus aureus. As to the kind of experiment: Antibacterial activity against Staphylococcus aureus ATCC 25923 after 24 hrs. Conditions: ATCC 25923, 24 h. Type of experiment: functional. The gist of the method:
as §1

The test system of experiment [7] is Pseudomonas aeruginosa. Description: […] activity against Pseudomonas aeruginosa K767 after 24 hrs. The format is functional. The following applies: K767, 24 h. An outline of the steps: as §1
In experiment [8] the test system is Staphylococcus aureus. Description: Antibacterial activity against Staphylococcus aureus SA-1199B overexpressing NorA MDR efflux pump after 24 hrs. Type of experiment: functional. An outline of the steps:
as §1

The test system of experiment [9] is Pseudomonas aeruginosa. Description: […] activity against Pseudomonas aeruginosa K1119 after 24 hrs. The format is functional. Conditions: K1119, 24 h. The gist of the method: as §1
Experiment [10] deals with Staphylococcus aureus. Description: Antibacterial activity against Staphylococcus aureus EMRSA-16 after 24 hrs. Type of experiment: functional. The following applies: EMRSA-16, 24 h. The gist of the method:
as §1

The test system of experiment [11] is Staphylococcus aureus. Description: Antibacterial activity against Staphylococcus aureus XU212 overexpressing TetK tetracycline efflux pump after 24 hrs. Type of experiment: functional. The following applies: XU212, 24 h. The gist of the method: as §1
For experiment [12], the system named is Staphylococcus aureus. Description: Antibacterial activity against Staphylococcus aureus EMRSA-15 after 24 hrs. The format is functional. The following applies: EMRSA-15, 24 h. The gist of the method:
as §1

The subject of experiment [13] is Salmonella typhimurium. As to the kind of experiment: […] activity against Salmonella enterica serovar Typhimurium L354 after 24 hrs. The format is functional, Salmonella enterica subsp. enterica serovar Typhimurium. The following applies: L354, 24 h. An outline of the steps:
(§4)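 The microdilution inoculum was 5 × 10⁵ CFU in normal saline (9 g/L), matched to a 0.5 McFarland standard. Plates were incubated at 37 °C. MTT (5 mg/mL methanolic stock) was added for 20 min, and colour change indicated growth for the MIC readout.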

The subject of experiment [14] is Salmonella typhimurium. Description: […] activity against Salmonella enterica serovar Typhimurium L10 after 24 hrs. Type of experiment: functional, Salmonella enterica subsp. enterica serovar Typhimurium. The following applies: L10, 24 h. An outline of the steps:
as §4

Compound `CC[C@H]1OC(=O)[C@H](C)[C@@H](O[C@H]2C[C@@](C)(OC)[C@@H](O)[C@H](C)O2)[C@H](C)[C@@H](O[C@@H]2O[C@H](C)C[C@H](N(C)C)[C@H]2O)[C@](C)(O)C[C@@H](C)C(=O)[C@H](C)[C@@H](O)[C@]1(C)O` [ERYTHROMYCIN] returned an MIC in experiment [1] of 349 µM.
As to `CC[C@@H](CO)NCCN[C@@H](CC)CO` [ETHAMBUTOL], the minimum inhibitory concentration (MIC) in [2], in experiment [3], in experiment [4] and in experiment [5] was 2.4 µM (≈ 0.49 µg/mL) throughout.
Take `NNC(=O)c1ccncc1` [ISONIAZID]: the MIC stood at 14.6 µM (≈ 2 µg/mL) in [2], 14.6 µM (≈ 2 µg/mL) in experiment [3], 14.6 µM (≈ 2 µg/mL) in experiment [4] and 29.2 µM (≈ 4 µg/mL) in experiment [5].
For the compound `CCn1cc(C(=O)O)c(=O)c2cc(F)c(N3CCNCC3)cc21` [NORFLOXACIN], the MIC is 3.1 µM in experiment [6], 6.2 µM (≈ 1.98 µg/mL) in experiment [7], 100 µM in [8] and 6.2 µM (≈ 1.98 µg/mL) in experiment [9].
For the compound `CC[C@H](C)C(=O)c1c(O)cc(O)cc1OC/C=C(\C)CCC=C(C)C` [OLYMPICIN A], the MIC is 2.9 µM in [1]; 2.9 µM in experiment [6]; 2.9 µM in [10]; 11.6 µM (≈ 4.02 µg/mL) in experiment [2]; greater than 1000 µM in experiment [7]; 11.6 µM (≈ 4.02 µg/mL) in experiment [3]. Further, the MIC in [11] is 2.9 µM; in experiment [4] it was 11.6 µM (≈ 4.02 µg/mL); in [5], 23.2 µM (≈ 8.04 µg/mL); in [12], 1.45 µM; in experiment [8], 2.9 µM; in experiment [13] it was greater than 1000 µM. The MIC in experiment [14] and in [9] was greater than 1000 µM throughout.
As for `CC[C@H](C)C(=O)c1c(O)cc(O)cc1OC/C=C(\C)C/C=C/C(C)(C)O` [OLYMPICIN B], the MIC in [1], in [6], in experiment [10], in experiment [11], in experiment [12] and in experiment [8] was 64 µg/mL each time.
Take `C=C(C)C(O)CC/C(C)=C/COc1cc(O)cc(O)c1C(=O)C(C)CC` (stereo unspecified) [OLYMPICIN C]: the MIC in [1], in [6], in [10], in experiment [11], in experiment [12] and in [8] was 64 µg/mL in each case.
`C=C(C)C(CC/C(C)=C/COc1cc(O)cc(O)c1C(=O)C(C)CC)OO` (stereo unspecified) [OLYMPICIN D]: the MIC in experiment [1], in experiment [6], in experiment [10], in experiment [11], in experiment [12] and in experiment [8] was 64 µg/mL throughout.
Regarding `CCC(C)C(=O)c1c(O)cc(O)cc1OC/C=C(\C)CCC1OC1(C)C` (stereo unspecified) [OLYMPICIN E], the MIC in [1], in [6], in experiment [10], in experiment [11], in experiment [12] and in [8] was 64 µg/mL in each case.
In the case of `Cc1onc(-c2ccccc2)c1C(=O)N[C@@H]1C(=O)N2[C@@H]1SC(C)(C)[C@@H]2C(=O)O` [OXACILLIN], the MIC in experiment [10] came out at 1280 µM; in experiment [12], 79 µM.
In the case of `CN(C)[C@@H]1C(O)=C(C(N)=O)C(=O)[C@@]2(O)C(O)=C3C(=O)c4c(O)cccc4[C@@](C)(O)[C@H]3C[C@@H]12` [TETRACYCLINE], the MIC in experiment [11] amounted to 288 µM; in [13], 2.3 µM (≈ 1.02 µg/mL); in experiment [14], 2.3 µM (≈ 1.02 µg/mL).

Broadly, the MIC is the lowest concentration found to suppress growth.

(Values after ChEMBL document CHEMBL2021901, “Antibacterial acylphloroglucinols from Hypericum olympicum” (2012).)
